# Source: ChEMBL document CHEMBL5303300, “EUbOPEN Chemogenomics Library - Multiplex” (2023)
# Several values for one entry are separate records, joined by “and”; a condition that tells them apart may be missing. Equal entries are not always repeated.
# What was measured:
# Format in all cases: toxicity, cell-based
# Fibroblast = assay: Multiplex assay against human fibroblast; details: number of replicates 2
# In short: (§1)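 Values for tubulin, mitochondrial-mass and membrane-permeability phenotypes are per cents of cells with healthy nuclei. These cells were identified by CellPathfinder machine-learning gating of live cells that had been stained at seeding with Hoechst33342, BioTracker Green Microtubule Cytoskeleton Dye, MitoTracker Red and Annexin V Alexa Fluor 680 and imaged on a CQ1 microscope at 37°C and 5% CO2 after compound addition. The gating first set Hoechst high-intensity objects apart from normal cells, then split normal cells into healthy, pyknosed or fragmented nuclei, and pyknosed cells into mitotic or apoptotic.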
# HEK-293T = assay: Multiplex assay against HEK293T; details: human, number of replicates 2; in short: as §1
# U2OS = assay: Multiplex assay against U2OS; details: human, number of replicates 2; in short: as §1
# [1] = 12 h, 1 µM, compound concentration 1 uM
# [2] = 12 h, 10 µM, compound concentration 10 uM
# [3] = 24 h, 1 µM, compound concentration 1 uM
# [4] = 24 h, 10 µM, compound concentration 10 uM
# [5] = 48 h, 1 µM, compound concentration 1 uM
# [6] = 48 h, 10 µM, compound concentration 10 uM
smiles,measurement,setting,value
COC(=O)c1ccc2c(c1)NC(=O)/C2=C(\Nc1ccc(-c2nccn2C)cc1)c1ccccc1,Population Apoptotic (%),Fibroblast; [1],35% and 43%
same,Population Fragmented Nuclei (%),Fibroblast; [1],10% and 29%
same,Population Healthy Nuclei (%),Fibroblast; [1],72% and 51%
same,Population Hoechst High Intensity Objects (%),Fibroblast; [1],0%
same,Population Membrane Permeable-Phenotype (%),Fibroblast; [1],2% and 1%
same,Population Mitochondria Different-Phenotype (%),Fibroblast; [1],1% and 3%
same,Population Mitotic Cells (%),Fibroblast; [1],64% and 56%
same,Population Normal (%),Fibroblast; [1],99%
same,Population Pyknosed Nuclei (%),Fibroblast; [1],17% and 19%
same,Population Tubulin-Different-Phenotype (%),Fibroblast; [1],7% and 9%
same,Total Cell Count,Fibroblast; [1],195 and 242
same,Population Apoptotic (%),Fibroblast; [2],50% and 45%
same,Population Fragmented Nuclei (%),Fibroblast; [2],21% and 17%
same,Population Healthy Nuclei (%),Fibroblast; [2],59% and 62%
same,Population Hoechst High Intensity Objects (%),Fibroblast; [2],0%
same,Population Membrane Permeable-Phenotype (%),Fibroblast; [2],13% and 9%
same,Population Mitochondria Different-Phenotype (%),Fibroblast; [2],2%
same,Population Mitotic Cells (%),Fibroblast; [2],50% and 54%
same,Population Normal (%),Fibroblast; [2],100% and 99%
same,Population Pyknosed Nuclei (%),Fibroblast; [2],18% and 19%
same,Population Tubulin-Different-Phenotype (%),Fibroblast; [2],67% and 56%
same,Total Cell Count,Fibroblast; [2],317 and 270
same,Population Apoptotic (%),Fibroblast; [3],64% and 60%
same,Population Healthy Nuclei (%),Fibroblast; [3],74% and 53%
same,Population Hoechst High Intensity Objects (%),Fibroblast; [3],0%
same,Population Membrane Permeable-Phenotype (%),Fibroblast; [3],3%
same,Population Mitochondria Different-Phenotype (%),Fibroblast; [3],0%
same,Population Mitotic Cells (%),Fibroblast; [3],35% and 39%
same,Population Normal (%),Fibroblast; [3],99%
same,Population Pyknosed Nuclei (%),Fibroblast; [3],15% and 14%
same,Population Tubulin-Different-Phenotype (%),Fibroblast; [3],11% and 8%
same,Total Cell Count,Fibroblast; [3],180 and 255
same,Population Apoptotic (%),Fibroblast; [4],70% and 67%
same,Population Fragmented Nuclei (%),Fibroblast; [4],24%
same,Population Healthy Nuclei (%),Fibroblast; [4],59% and 54%
same,Population Hoechst High Intensity Objects (%),Fibroblast; [4],0%
same,Population Membrane Permeable-Phenotype (%),Fibroblast; [4],5% and 6%
same,Population Mitochondria Different-Phenotype (%),Fibroblast; [4],8% and 6%
same,Population Mitotic Cells (%),Fibroblast; [4],29% and 32%
same,Population Normal (%),Fibroblast; [4],99%
same,Population Pyknosed Nuclei (%),Fibroblast; [4],16% and 21%
same,Population Tubulin-Different-Phenotype (%),Fibroblast; [4],60% and 43%
same,Total Cell Count,Fibroblast; [4],317 and 264
same,Population Apoptotic (%),Fibroblast; [5],48% and 73%
same,Population Healthy Nuclei (%),Fibroblast; [5],69% and 56%
same,Population Hoechst High Intensity Objects (%),Fibroblast; [5],0%
same,Population Membrane Permeable-Phenotype (%),Fibroblast; [5],1% and 3%
same,Population Mitochondria Different-Phenotype (%),Fibroblast; [5],0%
same,Population Mitotic Cells (%),Fibroblast; [5],51% and 26%
same,Population Normal (%),Fibroblast; [5],100% and 99%
same,Population Pyknosed Nuclei (%),Fibroblast; [5],20% and 9%
same,Population Tubulin-Different-Phenotype (%),Fibroblast; [5],3% and 8%
same,Total Cell Count,Fibroblast; [5],182 and 256
same,Population Apoptotic (%),Fibroblast; [6],84% and 86%
same,Population Fragmented Nuclei (%),Fibroblast; [6],22% and 26%
same,Population Healthy Nuclei (%),Fibroblast; [6],62% and 56%
same,Population Hoechst High Intensity Objects (%),Fibroblast; [6],0% and 1%
same,Population Membrane Permeable-Phenotype (%),Fibroblast; [6],5% and 6%
same,Population Mitochondria Different-Phenotype (%),Fibroblast; [6],5% and 9%
same,Population Mitotic Cells (%),Fibroblast; [6],15% and 13%
same,Population Normal (%),Fibroblast; [6],100% and 98%
same,Population Pyknosed Nuclei (%),Fibroblast; [6],14% and 17%
same,Population Tubulin-Different-Phenotype (%),Fibroblast; [6],45% and 38%
same,Total Cell Count,Fibroblast; [6],302 and 261
same,Population Apoptotic (%),HEK-293T; [1],50% and 35%
same,Population Fragmented Nuclei (%),HEK-293T; [1],3% and 2%
same,Population Healthy Nuclei (%),HEK-293T; [1],86%
same,Population Hoechst High Intensity Objects (%),HEK-293T; [1],4%
same,Population Membrane Permeable-Phenotype (%),HEK-293T; [1],4% and 3%
same,Population Mitochondria Different-Phenotype (%),HEK-293T; [1],20% and 17%
same,Population Mitotic Cells (%),HEK-293T; [1],49% and 64%
same,Population Normal (%),HEK-293T; [1],95%
same,Population Pyknosed Nuclei (%),HEK-293T; [1],10% and 11%
same,Population Tubulin-Different-Phenotype (%),HEK-293T; [1],52% and 51%
same,Total Cell Count,HEK-293T; [1],677 and 686
same,Population Apoptotic (%),HEK-293T; [2],53% and 62%
same,Population Fragmented Nuclei (%),HEK-293T; [2],2% and 4%
same,Population Healthy Nuclei (%),HEK-293T; [2],83% and 81%
same,Population Hoechst High Intensity Objects (%),HEK-293T; [2],10% and 11%
same,Population Membrane Permeable-Phenotype (%),HEK-293T; [2],6% and 5%
same,Population Mitochondria Different-Phenotype (%),HEK-293T; [2],37% and 38%
same,Population Mitotic Cells (%),HEK-293T; [2],46% and 37%
same,Population Normal (%),HEK-293T; [2],89% and 88%
same,Population Pyknosed Nuclei (%),HEK-293T; [2],13% and 14%
same,Population Tubulin-Different-Phenotype (%),HEK-293T; [2],88% and 93%
same,Total Cell Count,HEK-293T; [2],504 and 530
same,Population Apoptotic (%),HEK-293T; [3],30% and 31%
same,Population Fragmented Nuclei (%),HEK-293T; [3],5% and 3%
same,Population Healthy Nuclei (%),HEK-293T; [3],87% and 88%
same,Population Hoechst High Intensity Objects (%),HEK-293T; [3],6% and 7%
same,Population Membrane Permeable-Phenotype (%),HEK-293T; [3],4% and 1%
same,Population Mitochondria Different-Phenotype (%),HEK-293T; [3],8% and 5%
same,Population Mitotic Cells (%),HEK-293T; [3],69% and 68%
same,Population Normal (%),HEK-293T; [3],93% and 92%
same,Population Pyknosed Nuclei (%),HEK-293T; [3],6% and 8%
same,Population Tubulin-Different-Phenotype (%),HEK-293T; [3],35% and 36%
same,Total Cell Count,HEK-293T; [3],1123 and 936
same,Population Apoptotic (%),HEK-293T; [4],55% and 74%
same,Population Fragmented Nuclei (%),HEK-293T; [4],6% and 5%
same,Population Healthy Nuclei (%),HEK-293T; [4],79% and 80%
same,Population Hoechst High Intensity Objects (%),HEK-293T; [4],9% and 11%
same,Population Membrane Permeable-Phenotype (%),HEK-293T; [4],3% and 4%
same,Population Mitochondria Different-Phenotype (%),HEK-293T; [4],27% and 38%
same,Population Mitotic Cells (%),HEK-293T; [4],44% and 25%
same,Population Normal (%),HEK-293T; [4],90% and 88%
same,Population Pyknosed Nuclei (%),HEK-293T; [4],13% and 14%
same,Population Tubulin-Different-Phenotype (%),HEK-293T; [4],81% and 89%
same,Total Cell Count,HEK-293T; [4],660 and 604
same,Population Apoptotic (%),HEK-293T; [5],28% and 24%
same,Population Fragmented Nuclei (%),HEK-293T; [5],12% and 9%
same,Population Healthy Nuclei (%),HEK-293T; [5],84% and 87%
same,Population Hoechst High Intensity Objects (%),HEK-293T; [5],9%
same,Population Membrane Permeable-Phenotype (%),HEK-293T; [5],4% and 3%
same,Population Mitochondria Different-Phenotype (%),HEK-293T; [5],0% and 1%
same,Population Mitotic Cells (%),HEK-293T; [5],72% and 75%
same,Population Normal (%),HEK-293T; [5],90%
same,Population Pyknosed Nuclei (%),HEK-293T; [5],2% and 3%
same,Population Tubulin-Different-Phenotype (%),HEK-293T; [5],12% and 19%
same,Total Cell Count,HEK-293T; [5],2887 and 2005
same,Population Apoptotic (%),HEK-293T; [6],46% and 56%
same,Population Fragmented Nuclei (%),HEK-293T; [6],11% and 8%
same,Population Healthy Nuclei (%),HEK-293T; [6],83% and 85%
same,Population Hoechst High Intensity Objects (%),HEK-293T; [6],11%
same,Population Membrane Permeable-Phenotype (%),HEK-293T; [6],5% and 4%
same,Population Mitochondria Different-Phenotype (%),HEK-293T; [6],10% and 22%
same,Population Mitotic Cells (%),HEK-293T; [6],53% and 43%
same,Population Normal (%),HEK-293T; [6],88%
same,Population Pyknosed Nuclei (%),HEK-293T; [6],5% and 6%
same,Population Tubulin-Different-Phenotype (%),HEK-293T; [6],64% and 85%
same,Total Cell Count,HEK-293T; [6],1119 and 790
same,Population Healthy Nuclei (%),U2OS; [1],70% and 88%
same,Population Hoechst High Intensity Objects (%),U2OS; [1],0%
same,Population Membrane Permeable-Phenotype (%),U2OS; [1],12% and 2%
same,Population Mitochondria Different-Phenotype (%),U2OS; [1],4% and 0%
same,Population Mitotic Cells (%),U2OS; [1],100% and 64%
same,Population Normal (%),U2OS; [1],100%
same,Population Pyknosed Nuclei (%),U2OS; [1],2% and 8%
same,Population Tubulin-Different-Phenotype (%),U2OS; [1],54% and 83%
same,Population Apoptotic (%),U2OS; [2],50% and 68%
same,Population Healthy Nuclei (%),U2OS; [2],43% and 77%
same,Population Hoechst High Intensity Objects (%),U2OS; [2],0%
same,Population Membrane Permeable-Phenotype (%),U2OS; [2],25% and 15%
same,Population Mitochondria Different-Phenotype (%),U2OS; [2],7% and 20%
same,Population Mitotic Cells (%),U2OS; [2],50% and 31%
same,Population Normal (%),U2OS; [2],100%
same,Population Pyknosed Nuclei (%),U2OS; [2],16% and 15%
same,Population Tubulin-Different-Phenotype (%),U2OS; [2],55% and 43%
same,Total Cell Count,U2OS; [2],62 and 186
same,Population Apoptotic (%),U2OS; [3],84% and 57%
same,Population Healthy Nuclei (%),U2OS; [3],91% and 65%
same,Population Hoechst High Intensity Objects (%),U2OS; [3],0%
same,Population Membrane Permeable-Phenotype (%),U2OS; [3],2% and 11%
same,Population Mitochondria Different-Phenotype (%),U2OS; [3],0% and 5%
same,Population Mitotic Cells (%),U2OS; [3],15% and 42%
same,Population Normal (%),U2OS; [3],100%
same,Population Pyknosed Nuclei (%),U2OS; [3],5% and 13%
same,Population Tubulin-Different-Phenotype (%),U2OS; [3],79% and 44%
same,Population Apoptotic (%),U2OS; [4],58% and 68%
same,Population Healthy Nuclei (%),U2OS; [4],42% and 74%
same,Population Hoechst High Intensity Objects (%),U2OS; [4],0%
same,Population Membrane Permeable-Phenotype (%),U2OS; [4],22% and 10%
same,Population Mitochondria Different-Phenotype (%),U2OS; [4],27% and 31%
same,Population Mitotic Cells (%),U2OS; [4],41% and 31%
same,Population Normal (%),U2OS; [4],100%
same,Population Pyknosed Nuclei (%),U2OS; [4],23% and 20%
same,Population Tubulin-Different-Phenotype (%),U2OS; [4],50% and 52%
same,Population Apoptotic (%),U2OS; [5],50% and 62%
same,Population Healthy Nuclei (%),U2OS; [5],71% and 90%
same,Population Hoechst High Intensity Objects (%),U2OS; [5],0%
same,Population Membrane Permeable-Phenotype (%),U2OS; [5],5% and 2%
same,Population Mitochondria Different-Phenotype (%),U2OS; [5],3% and 0%
same,Population Mitotic Cells (%),U2OS; [5],50% and 37%
same,Population Normal (%),U2OS; [5],100%
same,Population Pyknosed Nuclei (%),U2OS; [5],9% and 5%
same,Population Tubulin-Different-Phenotype (%),U2OS; [5],58% and 86%
same,Population Apoptotic (%),U2OS; [6],93% and 88%
same,Population Healthy Nuclei (%),U2OS; [6],40% and 72%
same,Population Hoechst High Intensity Objects (%),U2OS; [6],3% and 0%
same,Population Membrane Permeable-Phenotype (%),U2OS; [6],27% and 11%
same,Population Mitochondria Different-Phenotype (%),U2OS; [6],40% and 21%
same,Population Mitotic Cells (%),U2OS; [6],6% and 11%
same,Population Normal (%),U2OS; [6],96% and 99%
same,Population Pyknosed Nuclei (%),U2OS; [6],27% and 21%
same,Population Tubulin-Different-Phenotype (%),U2OS; [6],59% and 40%
